The sample as a whole holds a higher share of hits than the screen did.
T cruzi HTS: blocks T. cruzi growth inside host cells | intracellular Trypanosoma cruzi in host cells, plate reader | AID 651903 | hit rate 4.9% among 22,000 | activity score (inhibition), % at 5.01 µM; in the data active means activity score above about 55%;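 further: parasites and compound incubated about four days before reading; 0% = median of neutral control wells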
INS-1E rescue: INS-1E beta cell protection from cytokine death | INS-1E cytokine-induced death, ATP luminescence, 48 h; normalised: neutral wells 0, positive control 100 | protection from cytokine-induced ATP loss, % at 10 µM | hit rate 0.1% among 20,000 | AID 488910;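 active means mean replicate protection from cytokine-induced ATP loss at least 50% and at least 75% of replicates each reaching 50%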
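assay system = INS-1E rat insulinoma cells | amount = 8000 cells per well | medium = phenol-red-free RPMI with 5% fetal bovine serum | doses = one compound concentration, pin transfer | timing = 48 h cytokine plus compound treatment, 10 min reagent incubation | also added = IL-1β, TNF-α and IFN-γ cytokine mix | signal = CellTiter-Glo luminescence measuring cellular ATP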
YB-1 expression: YB-1 expression inhibition; hit rate 0.37% among 30,000; U2OS, qRT-PCR YB-1 vs CDIP delta delta Cp, 16 h; hits give high values; zero = DMSO, each unit about twofold; delta delta Cp (YB-1 minus CDIP) (concentration not given with the values);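 active means delta delta Cp rounded down to an integer at or above 3, about 3 SD of DMSO wells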;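 further: higher means less YB-1 transcript or more CDIP transcript relative to DMSO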
The depositor's hits bear a star; . = not tested or not shown.

SMILES	T cruzi HTS	INS-1E rescue	YB-1 expression
Cc1noc(C)c1NC(=O)Nc1cccc2c1O[C@H](CN(C)S(C)(=O)=O)[C@@H](C)CN([C@@H](C)CO)C2=O	-31	15	-0.23
C[C@@H]1CN([C@@H](C)CO)C(=O)Cc2cc(NC(=O)Cc3cn(C)c4ccccc34)ccc2O[C@@H]1CN(C)S(C)(=O)=O	10	1	0.095
C[C@H]1CN([C@@H](C)CO)C(=O)c2cccc(NC(=O)c3ccncc3)c2O[C@H]1CN(C)C(=O)Nc1cccc2ccccc12	75*	1	0.14
C[C@H](CO)N1C[C@H](C)[C@H](CN(C)C(=O)Nc2cccc3ccccc23)Oc2c(NC(=O)Nc3ccc(C(F)(F)F)cc3)cccc2C1=O	66*	-14	0.19
COc1ccc(S(=O)(=O)N(C)C[C@@H]2OCCCC[C@@H](C)Oc3ccc(NC(=O)Nc4ccc(C(F)(F)F)cc4)cc3C(=O)N([C@H](C)CO)C[C@@H]2C)cc1	65*	-11	-0.012
CS/C(=N\S(=O)(=O)c1cc(C(F)(F)F)cc(C(F)(F)F)c1)N1CCOCC1	.	.	-0.61
C[C@@H]1CN([C@H](C)CO)C(=O)c2cccc(NC(=O)Nc3ccc(F)cc3)c2O[C@H]1CN(C)Cc1ccc(C(=O)Nc2ccccc2N)cc1	78*	7	-0.63
Cc1noc(C)c1NC(=O)Nc1ccc2c(c1)C(=O)N([C@@H](C)CO)C[C@@H](C)[C@H](CN(C)C(=O)Nc1ccccc1)O2	-20	3	-0.22
C[C@@H]1CN([C@H](C)CO)C(=O)Cc2cc(NC(=O)Nc3ccc(F)cc3)ccc2O[C@H]1CN(C)Cc1ccc(-c2ccccc2)cc1	74*	-72	0.13
C[C@H](CO)N1C[C@H](C)[C@H](CN(C)CC2CCCCC2)Oc2c(NC(=O)Nc3ccccc3)cccc2C1=O	11	-38	3.1*
O=C(CCn1cccc(C(F)(F)F)c1=O)Sc1ccccc1	.	.	0.15
C[C@@H]1CN([C@@H](C)CO)C(=O)c2cccc(NC(=O)Nc3ccc(C(F)(F)F)cc3)c2O[C@H]1CN(C)Cc1ccc(Cl)c(Cl)c1	78*	-52	0.021
C[C@H]1CN([C@@H](C)CO)C(=O)c2cccc(NC(=O)C3CCCCC3)c2O[C@H]1CN(C)C	-8	4	-0.082
Cc1noc(C)c1S(=O)(=O)Nc1ccc2c(c1)CC(=O)N([C@@H](C)CO)C[C@H](C)[C@H](CN(C)C(=O)Nc1ccc(F)cc1)O2	-28	2	-0.16
COc1ccc(CN(C)C[C@@H]2Oc3ccc(NS(=O)(=O)c4ccc(C)cc4)cc3CC(=O)N([C@@H](C)CO)C[C@@H]2C)cc1	46	-1	-0.13
C[C@H]1CN([C@@H](C)CO)C(=O)Cc2cc(NS(=O)(=O)c3ccc(Cl)cc3)ccc2O[C@@H]1CN(C)Cc1ccc(Cl)c(Cl)c1	35	4	-0.15
O=C(CCCCCCC(=O)Nc1ccccc1O)N/N=C/c1ccc(Br)o1	-18	17	0.096
COc1ccc(S(=O)(=O)N(C)C[C@@H]2Oc3ccc(NC(=O)Cc4ccccc4)cc3C(=O)N([C@H](C)CO)C[C@@H]2C)cc1	13	1	-0.33
C[C@@H]1CCCCO[C@@H](CN(C)S(=O)(=O)c2cccs2)[C@@H](C)CN([C@H](C)CO)C(=O)c2cc(NC(=O)Nc3ccc(C(F)(F)F)cc3)ccc2O1	67*	-12	0.15
C[C@@H]1CN([C@@H](C)CO)C(=O)c2cccc(NC(=O)Nc3ccccc3)c2O[C@@H]1CN(C)Cc1ccc(C(=O)Nc2ccccc2N)cc1	66*	46	-0.048
C[C@H](CO)N1C[C@H](C)[C@@H](CN(C)Cc2ccc(Oc3ccccc3)cc2)Oc2c(NC(=O)Nc3ccc(F)cc3)cccc2C1=O	59*	-36	0.38
Cc1noc(C)c1S(=O)(=O)N(C)C[C@H]1OCCCC[C@@H](C)Oc2ccc(NC(=O)Nc3ccc(C(F)(F)F)cc3)cc2C(=O)N([C@H](C)CO)C[C@@H]1C	70*	-23	0.31
CC(=O)Nc1sc2c(c1SC#N)CCCC2	.	.	0.3
C[C@H]1CN([C@@H](C)CO)C(=O)c2cccc(NC(=O)c3nc4ccccc4s3)c2O[C@H]1CN(C)Cc1ccc(-c2ccccc2)cc1	23	-23	-0.74
C[C@H](CO)N1C[C@H](C)[C@H](CN(C)Cc2ccc(Cl)c(Cl)c2)Oc2ccc(NC(=O)Cc3cn(C)c4ccccc34)cc2CC1=O	54	-24	-0.022
SMILES	T cruzi HTS	INS-1E rescue	YB-1 expression
COc1ccc(NC(=O)N(C)C[C@H]2Oc3ccc(NC(=O)NC(C)C)cc3C(=O)N([C@@H](C)CO)C[C@@H]2C)cc1	-9	5	-0.21
O=C(CCCCCCC(=O)Nc1ccccc1O)N/N=C/c1cc(Br)ccc1O	35	-11	-0.41
Cc1ccc(S(=O)(=O)Nc2ccc3c(c2)CC(=O)N([C@H](C)CO)C[C@H](C)[C@H](CN(C)Cc2ccc(C(F)(F)F)cc2)O3)cc1	34	-6	-0.35
C[C@@H]1CN([C@H](C)CO)C(=O)c2cccc(NC(=O)c3ccncc3)c2O[C@@H]1CN(C)Cc1ccccc1	-12	0	0.081
CCCOc1ccc(C2C3=C(CCCC3=O)OC3=C2C(=O)CCC3)cc1OCC	.	.	-0.14
C[C@H]1CN([C@@H](C)CO)C(=O)c2cccc(NC(=O)Nc3ccc(F)cc3)c2O[C@@H]1CN(C)Cc1ccc(Cl)c(Cl)c1	33	-22	-0.12
C[C@H](CO)N1C[C@H](C)[C@H](CN(C)Cc2ccc3c(c2)OCO3)Oc2ncc(-c3cc4ccccc4o3)cc2C1=O	78*	.	0.23
C[C@@H]1CN([C@H](C)CO)C(=O)Cc2cc(NC(=O)C3CCCCC3)ccc2O[C@@H]1CN(C)Cc1ccc(C(=O)Nc2ccccc2N)cc1	54	-13	-0.58
C[C@@H]1CCCCO[C@@H](CN(C)C(=O)CCCN(C)C)[C@@H](C)CN([C@H](C)CO)C(=O)c2cc(NC(=O)c3ccccc3)ccc2O1	-9	-2	9.6*
C[C@@H]1CN([C@@H](C)CO)C(=O)c2cccc(NS(=O)(=O)c3ccc(F)cc3)c2O[C@@H]1CN(C)S(C)(=O)=O	-6	7	0.42
C[C@@H]1CN([C@@H](C)CO)C(=O)c2cccc(NC(=O)CCCCCC(=O)Nc3ccccc3N)c2O[C@@H]1CN(C)Cc1ccc(Cl)c(Cl)c1	52	19	-0.13
C[C@H](CO)N1C[C@H](C)[C@@H](CN(C)Cc2ccc(C(F)(F)F)cc2)Oc2ccc(NS(=O)(=O)c3cccs3)cc2C1=O	60*	-12	0.49
C[C@@H]1CCCCO[C@H](CN(C)C(=O)Nc2cccc3ccccc23)[C@@H](C)CN([C@H](C)CO)C(=O)c2cc(NS(=O)(=O)c3ccccc3)ccc2O1	12	8	-0.23
C[C@H]1CN([C@@H](C)CO)C(=O)c2cccc(NC(=O)c3cnccn3)c2O[C@@H]1CN(C)Cc1ccc2c(c1)OCO2	-1	-4	0.16
C[C@H](CO)N1C[C@H](C)[C@H](CN(C)S(=O)(=O)c2ccc(F)cc2)Oc2ncc(C#Cc3ccccc3)cc2C1=O	62*	.	-0.22
C[C@H]1CN([C@@H](C)CO)C(=O)c2cccc(NC(=O)Nc3ccc(F)cc3)c2O[C@@H]1CN(C)Cc1ccc(C(=O)Nc2ccccc2N)cc1	67*	4	-0.34
C[C@H]1CN([C@@H](C)CO)C(=O)Cc2cc(NC(=O)NC3CCCCC3)ccc2O[C@@H]1CN(C)C(=O)Nc1cccc2ccccc12	1	-10	-0.24
